In ChEMBL document CHEMBL3232847, “Discovery of 6-phenylpyrimido[4,5-b][1,4]oxazines as potent and selective acyl CoA:diacylglycerol acyltransferase 1 (DGAT1) inhibitors with in vivo efficacy in rodents” (J Med Chem, 2014):

Experiments:
[1] = Clearance in cynomolgus monkey at 0.5 mg/kg, iv; type: ADME, organism-based, Macaca fascicularis; set-up: dose 0.5 mg/kg, route intravenous; settings: in vivo
[2] = AUC in cynomolgus monkey at 30 mg/kg/day, po qd; type: ADME, organism-based, Macaca fascicularis; set-up: route oral; settings: plasma
Outline: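 Cynomolgus monkeys dosed orally once daily at 10 or 30 mg/kg for 21 days in a multiple-dose toxicity study. Plasma AUC was reported, with ALT/AST levels, QTc intervals and clinical and histopathological findings monitored.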

[3] = target: T1, Sterol O-acyltransferase 2 (Homo sapiens, UniProt O75908); test: Inhibition of human full-length flag-tagged ACAT2 expressed in baculovirus infected insect cells using [14C]palmitoyl CoA as substrate after 10 mins by scintillation counting
T1 sequence (O75908 whole entry): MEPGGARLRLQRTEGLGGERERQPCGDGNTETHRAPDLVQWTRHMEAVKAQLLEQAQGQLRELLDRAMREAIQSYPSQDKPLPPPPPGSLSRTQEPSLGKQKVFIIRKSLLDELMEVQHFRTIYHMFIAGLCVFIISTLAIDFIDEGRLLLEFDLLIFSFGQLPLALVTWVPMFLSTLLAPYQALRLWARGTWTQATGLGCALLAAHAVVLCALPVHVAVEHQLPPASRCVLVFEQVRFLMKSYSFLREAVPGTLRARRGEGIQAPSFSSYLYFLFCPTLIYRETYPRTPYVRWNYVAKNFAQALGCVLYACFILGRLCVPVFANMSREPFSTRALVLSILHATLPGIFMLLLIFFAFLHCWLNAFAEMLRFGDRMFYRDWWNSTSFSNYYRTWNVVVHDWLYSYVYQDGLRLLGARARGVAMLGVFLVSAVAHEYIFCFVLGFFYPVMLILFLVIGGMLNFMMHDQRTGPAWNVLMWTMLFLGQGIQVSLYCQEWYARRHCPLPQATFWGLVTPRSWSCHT

[4] = Volume of distribution at steady state in beagle dog at 0.2 mg/kg, iv; type: ADME, organism-based, Canis lupus familiaris; set-up: dose 0.2 mg/kg, route intravenous; settings: in vivo, read-out: Vdss
[5] = target: T2, Sterol O-acyltransferase 1 (Homo sapiens, UniProt P35610); test: Inhibition of human full-length flag-tagged ACAT1 expressed in baculovirus infected insect cells using [14C]palmitoyl CoA as substrate after 10 mins by scintillation counting
T2 sequence (P35610 whole entry): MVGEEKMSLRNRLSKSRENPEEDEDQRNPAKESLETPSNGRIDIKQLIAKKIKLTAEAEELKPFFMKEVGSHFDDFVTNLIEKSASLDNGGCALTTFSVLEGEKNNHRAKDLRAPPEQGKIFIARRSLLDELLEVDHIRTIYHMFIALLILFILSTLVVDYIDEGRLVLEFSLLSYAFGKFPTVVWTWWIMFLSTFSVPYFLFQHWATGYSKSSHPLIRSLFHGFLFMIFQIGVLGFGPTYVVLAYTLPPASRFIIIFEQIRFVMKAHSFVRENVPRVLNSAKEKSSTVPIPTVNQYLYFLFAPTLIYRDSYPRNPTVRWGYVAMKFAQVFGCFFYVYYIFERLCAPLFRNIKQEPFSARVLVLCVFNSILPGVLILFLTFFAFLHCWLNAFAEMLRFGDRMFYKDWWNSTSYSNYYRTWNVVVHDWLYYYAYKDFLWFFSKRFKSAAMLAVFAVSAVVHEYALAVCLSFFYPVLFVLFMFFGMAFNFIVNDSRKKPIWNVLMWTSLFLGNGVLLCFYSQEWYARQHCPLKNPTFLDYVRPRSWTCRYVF

Mus musculus = test: Reduction in plasma triglyceride level in C57BL/6J mouse at 0.3 mg/kg, po treated 30 mins prior to olive oil administration measured 3 hrs post olive oil administration relative to vehicle-treated control; type: functional; set-up: scale not given: the % may be the effect or the level left
Outline: (§1)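 Animals received vehicle or compound by oral gavage, then olive oil (5 mL/kg) by oral gavage 30 min later. Plasma triglycerides were measured before dosing and 3 h after the oil. The read-out was the change in TG from pre-dose, compared with vehicle-treated animals.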

Rattus norvegicus = test: Reduction in plasma triglyceride level in Sprague-Dawley rat at 1 mg/kg, po treated 30 mins prior to olive oil administration measured 3 hrs post olive oil administration relative to vehicle-treated control; type: functional; set-up: scale not given: the % may be the effect or the level left; outline: as §1

SMILES	clearance [1]	AUC [2]	IC50 [3]	Vd [4]	IC50 [5]	Activity (Mus musculus)	Activity (Rattus norvegicus)
CC1(C)Oc2nc(C(F)(F)F)nc(N)c2N=C1c1ccc2c(c1)CC[C@]21CC[C@@H](CC(=O)O)CC1	0.02 L/h/kg	2560 µM·h	> 10 µM	0.21 L/kg	> 10 µM		
CC1(C)Oc2ncnc(N)c2N=C1c1ccc([C@H]2CC[C@H](CC(=O)O)CC2)cc1						93%	110%
